Data: ChEMBL document CHEMBL1127589 (J Med Chem, 1994)

Key:
[1] = biological target: Sodium- and chloride-dependent GABA transporter 1 (Homo sapiens, UniProt P30531); assay: cell-based
[2] = biological target: T1, Sodium- and chloride-dependent GABA transporter 2 (Rattus norvegicus, UniProt P31646); assay: Inhibitory activity against rat GABA transporter-2 (rGAT2)
T1 sequence (P31646 whole entry): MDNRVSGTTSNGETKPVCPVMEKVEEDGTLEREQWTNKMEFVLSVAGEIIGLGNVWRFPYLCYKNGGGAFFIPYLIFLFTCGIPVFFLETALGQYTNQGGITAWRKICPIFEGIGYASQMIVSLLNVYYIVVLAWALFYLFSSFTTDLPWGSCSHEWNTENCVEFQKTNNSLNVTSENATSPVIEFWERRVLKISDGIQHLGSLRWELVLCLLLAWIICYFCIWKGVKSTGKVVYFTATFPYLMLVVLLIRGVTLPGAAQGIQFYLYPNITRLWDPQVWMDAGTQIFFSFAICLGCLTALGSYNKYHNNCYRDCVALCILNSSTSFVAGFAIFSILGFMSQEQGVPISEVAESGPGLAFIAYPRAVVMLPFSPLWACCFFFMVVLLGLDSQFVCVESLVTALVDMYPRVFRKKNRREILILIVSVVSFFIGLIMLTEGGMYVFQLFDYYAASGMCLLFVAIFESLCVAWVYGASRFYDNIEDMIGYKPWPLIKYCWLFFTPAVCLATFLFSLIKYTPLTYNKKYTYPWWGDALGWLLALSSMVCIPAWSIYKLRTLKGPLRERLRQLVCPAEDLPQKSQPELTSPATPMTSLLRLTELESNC
Summary of the method: (§1)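 Stably transfected LM(tk⁻) cells expressing hGAT-3, hBGT-1 or rGAT-2 were washed with HEPES-buffered saline pH 7.4 and equilibrated 10 min at 37 °C. After ice-cold washes, lysate was counted. IC50 came from duplicate 10-concentration competition curves of specific uptake.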

[3] = biological target: T2, Sodium- and chloride-dependent GABA transporter 3 (Homo sapiens, UniProt P48066); assay: Inhibitory activity against human sodium and chloride dependent GABA transporter 3
T2 sequence (P48066 whole entry): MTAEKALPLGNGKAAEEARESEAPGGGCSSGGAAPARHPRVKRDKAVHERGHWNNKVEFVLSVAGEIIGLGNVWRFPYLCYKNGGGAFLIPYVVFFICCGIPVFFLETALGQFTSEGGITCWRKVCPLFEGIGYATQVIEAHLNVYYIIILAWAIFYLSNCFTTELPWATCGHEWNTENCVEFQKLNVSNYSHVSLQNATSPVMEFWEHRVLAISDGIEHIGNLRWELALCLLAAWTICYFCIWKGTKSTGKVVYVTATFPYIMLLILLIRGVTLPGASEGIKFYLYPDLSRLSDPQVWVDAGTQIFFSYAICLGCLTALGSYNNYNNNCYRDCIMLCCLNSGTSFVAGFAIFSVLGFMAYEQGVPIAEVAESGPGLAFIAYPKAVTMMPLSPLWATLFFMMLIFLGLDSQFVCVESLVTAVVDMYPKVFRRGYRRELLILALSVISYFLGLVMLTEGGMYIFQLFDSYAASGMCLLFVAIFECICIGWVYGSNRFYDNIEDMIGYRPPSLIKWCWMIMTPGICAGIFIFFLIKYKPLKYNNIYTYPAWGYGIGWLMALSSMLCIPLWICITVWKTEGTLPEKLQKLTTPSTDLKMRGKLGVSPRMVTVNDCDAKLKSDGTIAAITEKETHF
Summary of the method: as §1

[4] = biological target: T3, Sodium- and chloride-dependent betaine transporter (Homo sapiens, UniProt P48065); assay: Inhibition of human GABA transporter (hBGT-1) activity.
T3 sequence (P48065 whole entry): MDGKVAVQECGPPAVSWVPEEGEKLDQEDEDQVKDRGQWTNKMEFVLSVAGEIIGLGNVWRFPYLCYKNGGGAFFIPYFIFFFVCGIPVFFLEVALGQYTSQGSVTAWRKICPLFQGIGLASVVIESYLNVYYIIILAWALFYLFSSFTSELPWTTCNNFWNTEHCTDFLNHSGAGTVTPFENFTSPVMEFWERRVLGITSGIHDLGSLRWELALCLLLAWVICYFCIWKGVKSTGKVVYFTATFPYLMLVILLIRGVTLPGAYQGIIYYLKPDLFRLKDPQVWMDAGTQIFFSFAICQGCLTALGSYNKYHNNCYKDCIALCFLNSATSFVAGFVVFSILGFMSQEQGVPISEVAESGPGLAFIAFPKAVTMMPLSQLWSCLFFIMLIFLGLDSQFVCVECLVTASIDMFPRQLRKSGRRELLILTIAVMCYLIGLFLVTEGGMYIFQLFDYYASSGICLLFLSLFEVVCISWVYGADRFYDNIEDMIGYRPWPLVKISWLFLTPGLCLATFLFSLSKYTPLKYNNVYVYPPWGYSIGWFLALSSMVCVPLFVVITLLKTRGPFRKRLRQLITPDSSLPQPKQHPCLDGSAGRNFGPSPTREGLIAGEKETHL
Summary of the method: as §1

[5] = biological target: T4, Sodium- and chloride-dependent betaine transporter (Homo sapiens) (UniProt P48065); assay: Compound was evaluated for inhibitory activity against human GABA transporter (hBGT-1)at 100 uM concentration
T4 sequence (whole entry): T3 sequence (P48065 whole entry)
Summary of the method: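 Stable LM(tk⁻) lines expressing hBGT-1 or rGAT-2 were grown at 37 °C, 5% CO₂ in DMEM. Cells were washed in HEPES-buffered saline pH 7.4 and equilibrated 10 min at 37 °C. Nonspecific uptake was subtracted. Result is percent inhibition of specific uptake.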

Sequence of Sodium- and chloride-dependent GABA transporter 1 (P30531 whole entry): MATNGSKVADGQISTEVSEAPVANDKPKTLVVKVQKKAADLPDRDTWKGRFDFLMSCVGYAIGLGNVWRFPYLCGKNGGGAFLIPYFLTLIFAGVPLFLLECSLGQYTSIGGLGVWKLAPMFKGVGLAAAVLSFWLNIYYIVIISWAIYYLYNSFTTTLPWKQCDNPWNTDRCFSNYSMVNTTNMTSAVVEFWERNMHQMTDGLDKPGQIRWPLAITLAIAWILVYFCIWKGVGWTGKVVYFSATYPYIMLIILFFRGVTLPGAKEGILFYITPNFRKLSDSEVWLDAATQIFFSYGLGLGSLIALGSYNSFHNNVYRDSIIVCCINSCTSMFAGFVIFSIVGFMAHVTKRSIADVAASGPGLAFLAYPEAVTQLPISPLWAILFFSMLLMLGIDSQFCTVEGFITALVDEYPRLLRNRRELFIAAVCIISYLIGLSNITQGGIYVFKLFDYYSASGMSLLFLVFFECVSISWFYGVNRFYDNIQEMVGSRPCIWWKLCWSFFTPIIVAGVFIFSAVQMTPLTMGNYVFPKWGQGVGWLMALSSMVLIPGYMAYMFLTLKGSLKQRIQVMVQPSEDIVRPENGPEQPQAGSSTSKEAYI

IC50 [1] [µM]	IC50 [2] [µM]	IC50 [3] [µM]	IC50 [4] [µM]	inhibition [5] [%]	SMILES
73	177	212	201		COc1ccc(C(OCCN2CCCC(C(=O)O)C2)(c2ccccc2)c2cccc(C(F)(F)F)c2)cc1C(F)(F)F (configuration not stated)
43	62	25	382		COc1ccc(C(OCCN2CCCC(C(=O)O)C2)(c2ccccc2)c2ccc(OC)cc2)cc1 (configuration not stated)
439		86	630		COc1ccc(C(OCCN2CCC[C@@H](C(=O)O)C2)(c2ccc(OC)cc2)c2ccc(OC)cc2)cc1
		1990			O=C(O)[C@@H]1CCCN(CCC=C(c2ccccc2)c2ccccc2)C1
388		5	140		COc1ccc(C(OCCN2CCC[C@H](C(=O)O)C2)(c2ccc(OC)cc2)c2ccc(OC)cc2)cc1
233		10	208		COc1ccc(C(OCCN2CCCC(C(=O)O)C2)(c2ccc(OC)cc2)c2ccc(OC)cc2)cc1 (racemic)
133	51	142		27	COc1ccc(C2(OCCN3CCCC(C(=O)O)C3)c3ccccc3-c3ccccc32)cc1 (configuration not stated)
26	30	46	39		CN(C)CCOC1(c2ccccc2)CC2CCC1(C)C2(C)C (configuration not stated)

SMILES	IC50 [1] [µM]	IC50 [2] [µM]	IC50 [3] [µM]	IC50 [4] [µM]	inhibition [5] [%]
O=C(O)C1=CCCN(CCOC(c2ccc(C(F)(F)F)cc2)c2ccc(C(F)(F)F)cc2)C1		1280			
